Assay results as given in ChEMBL document CHEMBL4689842, “EUbOPEN Chemogenomics Library wave 1” (2021).

Tested on: HEK-293T
Assay: Multiplex assay against HEK293T;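 for Population Tubulin-Different-Phenotype (%): share of the cells with healthy nuclei that show this phenotype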
Format: toxicity, cell-based
Conditions: human
Procedure, shortened: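 Four dyes were applied at seeding to live cells: Hoechst33342, BioTracker Green Microtubule Cytoskeleton Dye, MitoTracker Red and Annexin V Alexa Fluor 680. Imaging after compound addition used a CQ1 microscope at 37°C and 5% CO2. CellPathfinder machine-learning gating then sorted cells into Hoechst high-intensity objects or normal cells, normal cells into healthy, pyknosed or fragmented nuclei, and pyknosed cells into mitotic or apoptotic, with tubulin, mitochondrial-mass and membrane-permeability phenotypes given as per cents of healthy-nucleus cells.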

[1] = 12 h, 1 µM, compound concentration 1 uM, replicate 1
[2] = 12 h, 1 µM, compound concentration 1 uM, replicate 2
[3] = 12 h, 10 µM, compound concentration 10 uM, replicate 1
[4] = 12 h, 10 µM, compound concentration 10 uM, replicate 2
[5] = 24 h, 1 µM, compound concentration 1 uM, replicate 1
[6] = 24 h, 1 µM, compound concentration 1 uM, replicate 2
[7] = 24 h, 10 µM, compound concentration 10 uM, replicate 1
[8] = 24 h, 10 µM, compound concentration 10 uM, replicate 2
[9] = 48 h, 1 µM, compound concentration 1 uM, replicate 1
[10] = 48 h, 1 µM, compound concentration 1 uM, replicate 2
[11] = 48 h, 10 µM, compound concentration 10 uM, replicate 1
[12] = 48 h, 10 µM, compound concentration 10 uM, replicate 2

Cl.O=C(O)c1cc(-c2ccc(C3CCNCC3)cc2)c2ccc(-c3ccc(C(F)(F)F)cc3)cc2c1
Population Apoptotic (%) [1]: 43%
Population Fragmented Nuclei (%) [1]: 17%
Population Healthy Nuclei (%) [1]: 21%
Population Hoechst High Intensity Objects (%) [1]: 19%
Population Membrane Permeable-Phenotype (%) [1]: 0%
Population Mitochondria Different-Phenotype (%) [1]: 76%
Population Mitotic Cells (%) [1]: 56%
Population Normal (%) [1]: 80%
Population Pyknosed Nuclei (%) [1]: 61%
Population Tubulin-Different-Phenotype (%) [1]: 36%
Total Cell Count [1]: 147
Population Apoptotic (%) [2]: 6%
Population Fragmented Nuclei (%) [2]: 8%
Population Healthy Nuclei (%) [2]: 38%
Population Hoechst High Intensity Objects (%) [2]: 6%
Population Membrane Permeable-Phenotype (%) [2]: 7%
Population Mitochondria Different-Phenotype (%) [2]: 9%
Population Mitotic Cells (%) [2]: 93%
Population Normal (%) [2]: 93%
Population Pyknosed Nuclei (%) [2]: 52%
Population Tubulin-Different-Phenotype (%) [2]: 4%
Total Cell Count [2]: 178
Population Apoptotic (%) [3]: 62%
Population Fragmented Nuclei (%) [3]: 16%
Population Healthy Nuclei (%) [3]: 20%
Population Hoechst High Intensity Objects (%) [3]: 10%
Population Membrane Permeable-Phenotype (%) [3]: 3%
Population Mitochondria Different-Phenotype (%) [3]: 80%
Population Mitotic Cells (%) [3]: 37%
Population Normal (%) [3]: 89%
Population Pyknosed Nuclei (%) [3]: 62%
Population Tubulin-Different-Phenotype (%) [3]: 49%
Total Cell Count [3]: 305
Population Apoptotic (%) [4]: 64%
Population Fragmented Nuclei (%) [4]: 8%
Population Healthy Nuclei (%) [4]: 16%
Population Hoechst High Intensity Objects (%) [4]: 16%
Population Membrane Permeable-Phenotype (%) [4]: 20%
Population Mitochondria Different-Phenotype (%) [4]: 66%
Population Mitotic Cells (%) [4]: 35%
Population Normal (%) [4]: 83%
Population Pyknosed Nuclei (%) [4]: 75%
Population Tubulin-Different-Phenotype (%) [4]: 66%
Total Cell Count [4]: 111
Population Apoptotic (%) [5]: 43%
Population Fragmented Nuclei (%) [5]: 14%
Population Healthy Nuclei (%) [5]: 33%
Population Hoechst High Intensity Objects (%) [5]: 22%
Population Membrane Permeable-Phenotype (%) [5]: 2%
Population Mitochondria Different-Phenotype (%) [5]: 59%
Population Mitotic Cells (%) [5]: 56%
Population Normal (%) [5]: 77%
Population Pyknosed Nuclei (%) [5]: 51%
Population Tubulin-Different-Phenotype (%) [5]: 28%
Total Cell Count [5]: 160
Population Apoptotic (%) [6]: 9%
Population Fragmented Nuclei (%) [6]: 8%
Population Healthy Nuclei (%) [6]: 72%
Population Hoechst High Intensity Objects (%) [6]: 4%
Population Membrane Permeable-Phenotype (%) [6]: 4%
Population Mitochondria Different-Phenotype (%) [6]: 11%
Population Mitotic Cells (%) [6]: 90%
Population Normal (%) [6]: 95%
Population Pyknosed Nuclei (%) [6]: 19%
Population Tubulin-Different-Phenotype (%) [6]: 9%
Total Cell Count [6]: 236
Population Apoptotic (%) [7]: 66%
Population Fragmented Nuclei (%) [7]: 20%
Population Healthy Nuclei (%) [7]: 18%
Population Hoechst High Intensity Objects (%) [7]: 16%
Population Membrane Permeable-Phenotype (%) [7]: 4%
Population Mitochondria Different-Phenotype (%) [7]: 78%
Population Mitotic Cells (%) [7]: 34%
Population Normal (%) [7]: 83%
Population Pyknosed Nuclei (%) [7]: 60%
Population Tubulin-Different-Phenotype (%) [7]: 57%
Total Cell Count [7]: 297
Population Apoptotic (%) [8]: 60%
Population Fragmented Nuclei (%) [8]: 11%
Population Healthy Nuclei (%) [8]: 16%
Population Hoechst High Intensity Objects (%) [8]: 28%
Population Membrane Permeable-Phenotype (%) [8]: 0%
Population Mitochondria Different-Phenotype (%) [8]: 61%
Population Mitotic Cells (%) [8]: 39%
Population Normal (%) [8]: 71%
Population Pyknosed Nuclei (%) [8]: 72%
Population Tubulin-Different-Phenotype (%) [8]: 76%
Total Cell Count [8]: 112
Population Apoptotic (%) [9]: 38%
Population Fragmented Nuclei (%) [9]: 25%
Population Healthy Nuclei (%) [9]: 27%
Population Hoechst High Intensity Objects (%) [9]: 21%
Population Membrane Permeable-Phenotype (%) [9]: 2%
Population Mitochondria Different-Phenotype (%) [9]: 25%
Population Mitotic Cells (%) [9]: 61%
Population Normal (%) [9]: 78%
Population Pyknosed Nuclei (%) [9]: 47%
Population Tubulin-Different-Phenotype (%) [9]: 19%
Total Cell Count [9]: 166
Population Apoptotic (%) [10]: 8%
Population Fragmented Nuclei (%) [10]: 4%
Population Healthy Nuclei (%) [10]: 82%
Population Hoechst High Intensity Objects (%) [10]: 2%
Population Membrane Permeable-Phenotype (%) [10]: 4%
Population Mitochondria Different-Phenotype (%) [10]: 1%
Population Mitotic Cells (%) [10]: 92%
Population Normal (%) [10]: 97%
Population Pyknosed Nuclei (%) [10]: 13%
Population Tubulin-Different-Phenotype (%) [10]: 9%
Total Cell Count [10]: 390
Population Apoptotic (%) [11]: 60%
Population Fragmented Nuclei (%) [11]: 34%
Population Healthy Nuclei (%) [11]: 7%
Population Hoechst High Intensity Objects (%) [11]: 21%
Population Membrane Permeable-Phenotype (%) [11]: 0%
Population Mitochondria Different-Phenotype (%) [11]: 89%
Population Mitotic Cells (%) [11]: 39%
Population Normal (%) [11]: 78%
Population Pyknosed Nuclei (%) [11]: 58%
Population Tubulin-Different-Phenotype (%) [11]: 78%
Total Cell Count [11]: 314
Population Apoptotic (%) [12]: 40%
Population Fragmented Nuclei (%) [12]: 13%
Population Healthy Nuclei (%) [12]: 23%
Population Hoechst High Intensity Objects (%) [12]: 27%
Population Membrane Permeable-Phenotype (%) [12]: 20%
Population Mitochondria Different-Phenotype (%) [12]: 30%
Population Mitotic Cells (%) [12]: 59%
Population Normal (%) [12]: 72%
Population Pyknosed Nuclei (%) [12]: 62%
Population Tubulin-Different-Phenotype (%) [12]: 95%
Total Cell Count [12]: 119

CNC(=O)Nc1ccc2c(c1)[C@@]1(CC2)OC(=O)N(CC(=O)N(Cc2ccc(F)cc2)[C@@H](C)C(F)(F)F)C1=O [A-486]
Population Apoptotic (%) [1]: 25%
Population Fragmented Nuclei (%) [1]: 17%
Population Healthy Nuclei (%) [1]: 47%
Population Hoechst High Intensity Objects (%) [1]: 15%
Population Membrane Permeable-Phenotype (%) [1]: 17%
Population Mitochondria Different-Phenotype (%) [1]: 15%
Population Mitotic Cells (%) [1]: 74%
Population Normal (%) [1]: 84%
Population Pyknosed Nuclei (%) [1]: 35%
Population Tubulin-Different-Phenotype (%) [1]: 48%
Total Cell Count [1]: 632
Population Apoptotic (%) [2]: 12%
Population Fragmented Nuclei (%) [2]: 4%
Population Healthy Nuclei (%) [2]: 82%
Population Hoechst High Intensity Objects (%) [2]: 2%
Population Membrane Permeable-Phenotype (%) [2]: 29%
Population Mitochondria Different-Phenotype (%) [2]: 21%
Population Mitotic Cells (%) [2]: 87%
Population Normal (%) [2]: 97%
Population Pyknosed Nuclei (%) [2]: 13%
Population Tubulin-Different-Phenotype (%) [2]: 88%
Total Cell Count [2]: 1325
Population Apoptotic (%) [3]: 14%
Population Fragmented Nuclei (%) [3]: 20%
Population Healthy Nuclei (%) [3]: 57%
Population Hoechst High Intensity Objects (%) [3]: 17%
Population Membrane Permeable-Phenotype (%) [3]: 7%
Population Mitochondria Different-Phenotype (%) [3]: 6%
Population Mitotic Cells (%) [3]: 85%
Population Normal (%) [3]: 82%
Population Pyknosed Nuclei (%) [3]: 22%
Population Tubulin-Different-Phenotype (%) [3]: 4%
Total Cell Count [3]: 510
Population Apoptotic (%) [4]: 5%
Population Fragmented Nuclei (%) [4]: 9%
Population Healthy Nuclei (%) [4]: 85%
Population Hoechst High Intensity Objects (%) [4]: 1%
Population Membrane Permeable-Phenotype (%) [4]: 2%
Population Mitochondria Different-Phenotype (%) [4]: 8%
Population Mitotic Cells (%) [4]: 95%
Population Normal (%) [4]: 98%
Population Pyknosed Nuclei (%) [4]: 4%
Population Tubulin-Different-Phenotype (%) [4]: 13%
Total Cell Count [4]: 1787
Population Apoptotic (%) [5]: 24%
Population Fragmented Nuclei (%) [5]: 12%
Population Healthy Nuclei (%) [5]: 73%
Population Hoechst High Intensity Objects (%) [5]: 10%
Population Membrane Permeable-Phenotype (%) [5]: 25%
Population Mitochondria Different-Phenotype (%) [5]: 11%
Population Mitotic Cells (%) [5]: 75%
Population Normal (%) [5]: 89%
Population Pyknosed Nuclei (%) [5]: 14%
Population Tubulin-Different-Phenotype (%) [5]: 67%
Total Cell Count [5]: 669
Population Apoptotic (%) [6]: 6%
Population Fragmented Nuclei (%) [6]: 14%
Population Healthy Nuclei (%) [6]: 79%
Population Hoechst High Intensity Objects (%) [6]: 3%
Population Membrane Permeable-Phenotype (%) [6]: 36%
Population Mitochondria Different-Phenotype (%) [6]: 10%
Population Mitotic Cells (%) [6]: 93%
Population Normal (%) [6]: 96%
Population Pyknosed Nuclei (%) [6]: 5%
Population Tubulin-Different-Phenotype (%) [6]: 89%
Total Cell Count [6]: 1891
Population Apoptotic (%) [7]: 33%
Population Fragmented Nuclei (%) [7]: 15%
Population Healthy Nuclei (%) [7]: 75%
Population Hoechst High Intensity Objects (%) [7]: 9%
Population Membrane Permeable-Phenotype (%) [7]: 8%
Population Mitochondria Different-Phenotype (%) [7]: 4%
Population Mitotic Cells (%) [7]: 66%
Population Normal (%) [7]: 90%
Population Pyknosed Nuclei (%) [7]: 9%
Population Tubulin-Different-Phenotype (%) [7]: 10%
Total Cell Count [7]: 551
Population Apoptotic (%) [8]: 7%
Population Fragmented Nuclei (%) [8]: 25%
Population Healthy Nuclei (%) [8]: 72%
Population Hoechst High Intensity Objects (%) [8]: 2%
Population Membrane Permeable-Phenotype (%) [8]: 7%
Population Mitochondria Different-Phenotype (%) [8]: 2%
Population Mitotic Cells (%) [8]: 92%
Population Normal (%) [8]: 97%
Population Pyknosed Nuclei (%) [8]: 1%
Population Tubulin-Different-Phenotype (%) [8]: 13%
Total Cell Count [8]: 3041
